Results published in the EternaBench riboswitch data.

Test system: MS2 coat protein
Assay: apparent Kd, MS2 coat protein; higher = weaker binding; RNA-MaP array; FMN 200 µM where present
Procedure, shortened: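 Two titrations, one without ligand and one with constant ligand, were run with SNAP-549-labelled MS2 coat protein from 0.7 or 1.5 nM, doubling to 3 µM. The targets were designs transcribed by stalled E. coli RNA polymerase on Illumina sequencing-chip clusters, in 100 mM Tris-HCl pH 7.5, 80 mM KCl, 4 mM MgCl2, BSA, DTT, yeast tRNA and Tween-20. The apparent Kd is the median of filtered per-cluster binding-curve fits, with green signal normalised to red-channel RNA signal and control-cluster median Fmax.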

[1] = designed as: OFF switch for flavin mononucleotide, no ligand
[2] = ligand present: flavin mononucleotide, designed as: OFF switch for flavin mononucleotide
[3] = designed as: ON switch for flavin mononucleotide, no ligand
[4] = ligand present: flavin mononucleotide, designed as: ON switch for flavin mononucleotide

Sequence	apparent Kd [1] [µM]	apparent Kd [2] [µM]	apparent Kd [3] [µM]	apparent Kd [4] [µM]
GGGUUGUGAGGAUAUUAGUUGUACGUCAAUAGACGUAUAGGUGAGAAGGCACAUGAGGAUCACCCAUGUUCCUG	0.0238	0.0569	–	–
CUCUUGUCAGGAUAUGCUGCUCGUCACGAAAGUGAUGAGUAGCAGAAGGGACAUGAGGAUCACCCAUGUAAAUA	0.0537	0.0175	–	–
GCUGGAAAAGGAUAUACAUAACGUGCUUCGGCACGAGAUCUACAUGAGGAUCACCCAUGUAGAAGGUUUCCAGC	0.014	0.0302	–	–
CUGACCUGUGUCAGGAUAUCGUUUGCCAUUGUGACUGAGAAGGGACAUGAGGAUCACCCAUGUCGAGCGACGGG	0.0284	0.0357	–	–
GCGAGUACGAGAGGAUAUUGACAUGAGGAUCACCCAUGUAUUUGGGAGUGUUCACUGAAUUCUUACGAGAAGGCUCGUACACGC	0.244	0.252	–	–
GCCAUCGCAUGAGGAUAUGCUCCCGUUUCGGGAGCAGAAGGCAUGUCAUAUGACAUGAGGAUCACCCAUGUAGCUAAGAUGGCA	–	–	0.576	0.0175
GCACUUAGAGUUGAACCGUUACUAACAUGAGGAUCACCCAUGUAGGAUAUGCUAAUAGUAUUGAAGCAGAAGGACACUAAGUGC	0.00546	0.00588	–	–
UUAAAUCAUGUAGGAUAUGCAUGGCGAAGCUACGCAGAAGGACAUGAGGAUCACCCAUGUCUCUCCGUCUGCGUACAGACGGAG	0.0246	0.155	–	–
GGAUGACAAAGUCAUCCUAAACGAACAUGAGGAUCACCCAUGUAGGAUAUGCUACUCAAAGAGUAGCAGAAGGACAUGUGCCUU	0.0373	0.26	–	–
CGGCCGCUACGCCGGCUCGACGCACAGGAUAUGCUGUUACAUGAGGAUCACCCAUGUGGCCAUGAGCAGAAGGGUGAUUCGCGA	–	–	0.0489	0.0309
AGUGCUAUGUAGAAGGCAGAUCUGAUUCAGAUCUGAGGAUAUACAUGAGGAUCACCCAUGUUAUGCACCAGCACGAGAGUGCAC	0.00791	0.0168	–	–
UAUAAUACAUAGGAUAUCGAAUAAAUCAUUUAACGAGAAGGAUGAACAUGAGGAUCACCCAUGUGGUAUCAUGG	0.263	0.241	–	–
UGACGGAGCUGAGGAUAUAACAUGAGGAUCACCCAUGUAAGUCUCCAGGAAACUGGAGACAAUAGUUAGAAGGCAGCUCCGUCA	0.0146	0.0194	–	–
UUGUUCUGAGGAUAUACAUGAGGAUCACCCAUGUGUUUCUGCUUGGUGUCUAGCGAAUGUAGAAGGCUGUUCUC	0.0217	0.0229	–	–
AAAAUGUGAGGAUAUCAGGUGUGCUAGCGUACUGGUACAUCUGAGAAGGCACAUGAGGAUCACCCAUGUUUCUU	0.0215	0.0797	–	–
GUCAGCUCCUGAGGAUAUACAACACUGCUUCGGCAGUGUAUUAAGAUCACAUGAGGAUCACCCAUGUAGAAGGCACGAGCUGAU	0.0121	0.156	–	–
UGUCGGAGCAGAGGAUAUUACAUGAGGAUCACCCAUGUAUGAACCAAUAGCUGGAAACAGCAUUGUAAGAAGGCUGCUCCGACA	0.00475	0.0121	–	–
AGGUAACAUGAGGAUCACCCAUGUCAGGAUAUCAUGAAGAGGAGAUUAGAGGAGAGGUUGAGAAGGGACUAUAU	0.076	0.0574	–	–
CGGAUCGCAUGAGGAUAUGGUCAGCUUUGCUGACCAGAAGGCAUGUCAUAAGACAUGAGGAUCACCCAUGUAGUUAAGAUCCGA	–	–	0.576	0.0463
ACAUGGAAUACAGGAUAUGUUAGUUUACAGUAGAUUGGUUAUUACUUAACUACAGAAGGGUAAUACAUGAGGAUCACCCAUGUA	–	–	0.0184	0.0118
AAUUAUAUGUAGAAGGUACAGACUUAUGAGUAGUAAGGAUAUACAAAAUUAUUAAUUCUCAAGUUACAUGAGGAUCACCCAUGU	–	–	0.0116	0.00833
AAUAACAGAGGAUAUACUAUUUUAUGUAUUUAUUAUUUUGAACAUGAGGAUCACCCAUGUAGAAGGCUGAAUAA	0.0227	0.0217	–	–
CCUACCUUCACAGGAUAUGCUAUCCUUUGGGUAGCAGAAGGGUGAUAACAUGAGGAUCACCCAUGUGGUAGGCCCGGUGACGGG	–	–	1.3	0.105
UUGGACGUGGUAGGAUAUGUAGGAUAUUCCUACAUGAGGAUCACCCAUGUUGACAUGGAAGAAGGACAGAAGGACGAUGUCCAU	–	–	0.112	0.035
AGCACGAAAGUGCAACGAUGUAGCAGAAGGACAUGAGGAUCACCCAUGUAACGAGUAACUCGAAUGUAGGAUAUGCUACAUCGA	0.025	0.157	–	–
CGCAACAUACAGAAGGAGUAAAGGAGAAGUGUACUAGGAUAUGUUAACAUGAGGAUCACCCAUGUCGUUUGGGAUUUUGUUGCG	0.383	0.0993	–	–
GGUGGACAUGAGGAUCACCCAUGUGAGGAUAUCGGCCGGUUCGUGGUGGCUGGCGUCUCGAGAAGGCACAUAGU	0.153	0.129	–	–
